According to ChEMBL document CHEMBL1649405, “Structure-activity relationships study of 6-chloro-4-(2-chlorophenyl)-3-(2-hydroxyethyl) quinolin-2(1H)-one derivatives as novel non-nucleoside anti-hepatitis B virus agents” (Eur J Med Chem, 2011):
The source made the active and inactive calls. The rule behind the calls is not given here.

Assays:
[1] = Cytotoxicity against human HepG2(2.2.15) cells; format: cell-based
In short: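 HepG 2.2.15 cells in DMEM with 10% FBS, 37 °C, 5% CO2. CC50 = concentration killing 50% of cells. Mean of two independent experiments.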

[2] = Selectivity index, ratio of CC50 for human HepG2(2.2.15) cells to IC50 for Hepatitis B virus infected in human HepG2(2.2.15) cells assessed as inhibition of viral e antigen secretion; format: functional
In short: (§1)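 Ratio of CC50 in HepG 2.2.15 cells to the IC50 for HBeAg or HBsAg secretion. Both values come from ELISA and cytotoxicity runs on the same cell line. Each input is the mean of two independent experiments.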

Hepatitis B virus [3] = experiment: Antiviral activity against Hepatitis B virus infected in human HepG2(2.2.15) cells assessed as inhibition of viral surface antigen secretion after 6 days by ELISA; format: functional, organism-based; conditions: HepG2 2.2.15, 144 h
In short: (§2)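 HepG 2.2.15 cells in DMEM with 10% FBS, 37 °C, 5% CO2. Treated for 6 days with refeeding every other day. Culture medium centrifuged at 6000 g to clear debris. HBeAg or HBsAg measured by quantitative ELISA on a microplate reader. IC50 = concentration giving 50% inhibition of secretion. Mean of two independent experiments.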

Hepatitis B virus [4] = experiment: Antiviral activity against Hepatitis B virus infected in human HepG2(2.2.15) cells assessed as inhibition of viral DNA replication after 6 days by PCR analysis; format: functional, organism-based
In short: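 HepG 2.2.15 cells in DMEM with 10% FBS, 5 mM L-glutamine, penicillin/streptomycin, 37 °C, 5% CO2; seeded 5 × 10^5 per well, medium changed every 2 days. Compound added after 6 days, refed every other day for 6 more days. HBV DNA by real-time PCR against a cloned HBV plasmid standard series. IC50 = 50% inhibition. Mean of two independent experiments.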

[5] = Selectivity index, ratio of CC50 for human HepG2(2.2.15) cells to IC50 for Hepatitis B virus infected in human HepG2(2.2.15) cells assessed as inhibition of viral surface antigen secretion; format: functional; in short: as §1
Hepatitis B virus [6] = experiment: Antiviral activity against Hepatitis B virus infected in human HepG2(2.2.15) cells assessed as inhibition of viral e antigen secretion after 6 days by ELISA; format: functional, organism-based; conditions: HepG2 2.2.15, 144 h; in short: as §2
[7] = Cytotoxicity against human HepG2(2.2.15) cells assessed as cell viability at 0.02 mM after 72 hrs by MTT assay; format: cell-based; conditions: read-out: Activity
Nucleic Acid [8] = experiment: Increase of enhancer 2 transcriptional activity in HBV infected in human HepG2(2.2.15) cells transfected with pGL3 at 0.02 mM by luciferase reporter gene assay relative to mock-treated control; format: cell-based; conditions: Hepatitis B virus
In short: (§3)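 HepG2 cells transfected with pGL3-based firefly luciferase constructs carrying HBV promoter or enhancer elements; pGL3 Basic as control, phRL-CMV Renilla as internal control. Treated with 0.02 mM; read by dual-luciferase assay. Fold activity = treated promoter activity / mock-treated activity. Triplicate samples.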

Nucleic Acid [9] = experiment: Inhibition of preS2 promoter transcriptional activity in human HepG2 cells transfected with pGL3 at 0.02 mM by luciferase reporter gene assay relative to mock-treated control; conditions: Hepatitis B virus
Nucleic Acid [10] = experiment: Increase of core/pregenomic factor transcriptional activity in HBV infected in human HepG2(2.2.15) cells transfected with pGL3 at 0.02 mM by luciferase reporter gene assay relative to mock-treated control; format: cell-based; conditions: Hepatitis B virus; in short: as §3
[11] = Cytotoxicity against human HepG2(2.2.15) cells assessed as cell viability at 0.02 mM after 48 hrs by MTT assay; format: cell-based; conditions: read-out: Activity
Nucleic Acid [12] = experiment: Increase of preS1 promoter transcriptional activity in HBV infected in human HepG2(2.2.15) cells transfected with pGL3 at 0.02 mM by luciferase reporter gene assay relative to mock-treated control; format: cell-based; conditions: Hepatitis B virus; in short: as §3
Nucleic Acid [13] = experiment: Increase of enhancer 1 transcriptional activity in HBV infected in human HepG2(2.2.15) cells transfected with pGL3 at 0.02 mM by luciferase reporter gene assay relative to mock-treated control; format: cell-based; conditions: Hepatitis B virus; in short: as §3
Nucleic Acid [14] = experiment: Increase of X promoter transcriptional activity in HBV infected in human HepG2(2.2.15) cells transfected with pGL3 at 0.02 mM by luciferase reporter gene assay relative to mock-treated control; format: cell-based; conditions: Hepatitis B virus; in short: as §3
[15] = Hepatitis B virus, HepG2 2.2.15, 144 h, read-out: IC50

| IC50 (Hepatitis B virus [3]) [µM] | IC50 (Hepatitis B virus [4]; hepg2 2.2.15) | IC50 (Hepatitis B virus [6]) [µM] | IC50 (Hepatitis B virus [4]; [15]) [µM] | SMILES | CC50 [1] [µM] | Selectivity Index [2] | Selectivity Index [5] | viability at 72 h, 20 µM [7] [%] | fold change (FC) (Nucleic Acid [8]) | inhibition (Nucleic Acid [9]) | fold change (FC) (Nucleic Acid [10]) | viability at 48 h, 20 µM [11] [%] | fold change (FC) (Nucleic Acid [12]) | fold change (FC) (Nucleic Acid [13]) | fold change (FC) (Nucleic Acid [14]) |
| --- | --- | --- | --- | --- | --- | --- | --- | --- | --- | --- | --- | --- | --- | --- | --- |
| 20 | Not Active | 28 | – | COc1cccc(/C=C/C(=O)OCCCc2c(-c3ccccc3Cl)c3cc(Cl)ccc3[nH]c2=O)c1 | > 1100 | >39 | >55 | – | – | – | – | – | – | – | – |
| 490 | Not Active | 48 | – | COc1ccc(/C=C/C(=O)OCCc2c(-c3ccccc3Cl)c3cc(Cl)ccc3[nH]c2=O)cc1 | > 1200 | >25 | >2.5 | – | – | – | – | – | – | – | – |
| 11 | – | 18 | 160 | COc1cccc(/C=C/C(=O)OCc2c(-c3ccccc3Cl)c3cc(Cl)ccc3[nH]c2=O)c1 | > 1800 | >100 | >170 | – | – | – | – | – | – | – | – |
| 10 | – | 26 | 45 | COc1cccc(/C=C/C(=O)OCCc2c(-c3ccccc3Cl)c3cc(Cl)ccc3[nH]c2=O)c1 | > 1300 | >51 | >135 | 80.4 | 14 | Active | 4 | 95.2 | 4 | 12 | 4 |
| 33 | – | 27 | 110 | O=C(/C=C/c1cccc(F)c1)OCCc1c(-c2ccccc2Cl)c2cc(Cl)ccc2[nH]c1=O | > 1600 | >58 | >48 | – | – | – | – | – | – | – | – |
| 61 | Not Active | 24 | – | COc1ccccc1/C=C/C(=O)OCCc1c(-c2ccccc2Cl)c2cc(Cl)ccc2[nH]c1=O | 770 | 32 | 13 | – | – | – | – | – | – | – | – |
| 230 | Not Active | 19 | – | O=C(/C=C/c1ccc(C(F)(F)F)cc1)OCCc1c(-c2ccccc2Cl)c2cc(Cl)ccc2[nH]c1=O | > 1400 | >73 | >6.1 | – | – | – | – | – | – | – | – |
| 58 | – | 22 | 410 | O=C(/C=C/c1cccc(C(F)(F)F)c1)OCCc1c(-c2ccccc2Cl)c2cc(Cl)ccc2[nH]c1=O | > 1400 | >63 | >24 | – | – | – | – | – | – | – | – |
